ChEMBL document CHEMBL1137451, “Synthesis and evaluation of antifungal properties of a series of the novel 2-amino-5-oxo-4-phenyl-5,6,7,8-tetrahydroquinoline-3-carbonitrile and its analogues” (Bioorg Med Chem, 2007)
Converted amounts (≈) assume the structure as drawn. Each block holds one compound with its values, some of them ahead of it. The source made the active and inactive calls. The calls are words filed in the database; no cut-off is given here.

Legend:
MCF7 [1] = assay: Antiproliferative activity against human MCF7 cells at 1 mg/mL assessed as cell viability by MTT assay; type: functional, cell-based
In short: (§1)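 Hep3B or MCF-7 cells in MEM with 10% heat-inactivated FBS at 37 °C, 5% CO2, seeded 10,000/well and left to adhere 24 h. Exposed 48 h to compound diluted from 4 mg/ml DMSO stock, then 24 h in fresh medium. MTT (1 mg/ml, 4 h), formazan dissolved in 2-propanol, read at 570 nm (630 nm reference). DMSO-only wells set as 100% growth; triplicates.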

Candida albicans [2] = assay: Antifungal activity against Candida albicans 1 after 24 hrs by disc diffusion method; type: functional
In short: (§2)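 Disc diffusion on Candida albicans strains 1 and 2 (yeast suspension), Fusarium oxysporum strains 1 and 2 and Mucor sp. (mycelial suspension), spread on YPG or PDA agar. Compound at graded amounts per filter-paper disc, 28 °C for 24 h. MIC taken as the lowest amount giving a 2 mm inhibition zone. Controls: 50% v/v DMSO vehicle, cycloheximide, amphotericin B.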

Fusarium oxysporum [3] = assay: Antifungal activity against Fusarium oxysporum 2 after 24 hrs by disc diffusion method; type: functional; in short: as §2
Mucor [4] = assay: Antifungal activity against Mucor at 60 ug/disc after 24 hrs by disc diffusion method; type: functional; settings: read-out: IZ
In short: (§3)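 Yeast suspensions (C. albicans strains 1, 2) and mycelial suspensions (F. oxysporum strains 1, 2; Mucor sp.) spread on YPG (0.3% yeast extract, 0.5% peptone, 1% glucose) or PDA agar. Compound applied on filter-paper discs at the stated amount; 28 °C, 24 h. Read-out is inhibition zone diameter. Controls: 50% v/v DMSO vehicle, cycloheximide, amphotericin B.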

Mucor [5] = assay: Antifungal activity against Mucor at 100 ug/disc after 24 hrs by disc diffusion method; type: functional; settings: read-out: IZ; in short: as §3
Hep 3B2 [6] = assay: Antiproliferative activity against human Hep3B cells upto 400 ug/mL assessed as cell viability by MTT assay; type: functional, cell-based; in short: as §1
Candida albicans [7] = assay: Antifungal activity against Candida albicans 2 at 40 ug/disc after 24 hrs by disc diffusion method; type: functional; settings: for zone of inhibition at 40 µg/disc: read-out: IZ; in short: as §3
MCF7 [8] = assay: Antiproliferative activity against human MCF7 cells assessed as cell viability by MTT assay; type: functional, cell-based
In short: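 MCF-7 cells in MEM with 10% FBS, 37 °C, 5% CO2, seeded 10,000/well, adhered 24 h. Treated 48 h at 0, 1, 10, 100, 1000 or 2000 µg/ml (DMSO stock diluted in medium), then 24 h recovery. MTT 4 h, 2-propanol solubilisation, A570 against 630 nm. DMSO carrier set as 100% growth; IC50 taken from the dose curve; triplicates.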

Fusarium oxysporum [9] = assay: Antifungal activity against Fusarium oxysporum 1 at 100 ug/disc after 24 hrs by disc diffusion method; type: functional; settings: read-out: IZ; in short: as §3
Fusarium oxysporum [10] = assay: Antifungal activity against Fusarium oxysporum 1 after 24 hrs by disc diffusion method; type: functional; in short: as §2
Hep 3B2 [11] = assay: Antiproliferative activity against human Hep3B cells at 1 mg/mL assessed as cell viability by MTT assay; type: functional, cell-based; in short: as §1
Mucor [12] = assay: Antifungal activity against Mucor at after 24 hrs by disc diffusion method; type: functional; in short: as §2
Candida albicans [13] = assay: Antifungal activity against Candida albicans 2 after 24 hrs by disc diffusion method; type: functional; in short: as §2
Candida albicans [14] = assay: Antifungal activity against Candida albicans 1 at 60 ug/disc after 24 hrs by disc diffusion method; type: functional; settings: read-out: IZ; in short: as §3
Candida albicans [15] = assay: Antifungal activity against Candida albicans 2 at 60 ug/disc after 24 hrs by disc diffusion method; type: functional; settings: read-out: IZ; in short: as §3
Fusarium oxysporum [16] = assay: Antifungal activity against Fusarium oxysporum 2 at 60 ug/disc after 24 hrs by disc diffusion method; type: functional; settings: read-out: IZ; in short: as §3
Candida albicans [17] = assay: Antifungal activity against Candida albicans 2 at 100 ug/disc after 24 hrs by disc diffusion method; type: functional; settings: read-out: IZ; in short: as §3
Fusarium oxysporum [18] = assay: Antifungal activity against Fusarium oxysporum 2 at 40 ug/disc after 24 hrs by disc diffusion method; type: functional; settings: for zone of inhibition at 40 µg/disc: read-out: IZ; in short: as §3
Fusarium oxysporum [19] = assay: Antifungal activity against Fusarium oxysporum 2 at 100 ug/disc after 24 hrs by disc diffusion method; type: functional; settings: read-out: IZ; in short: as §3
Mucor [20] = assay: Antifungal activity against Mucor at 40 ug/disc after 24 hrs by disc diffusion method; type: functional; settings: for zone of inhibition at 40 µg/disc: read-out: IZ; in short: as §3
Candida albicans [21] = assay: Antifungal activity against Candida albicans 1 at 40 ug/disc after 24 hrs by disc diffusion method; type: functional; settings: for zone of inhibition at 40 µg/disc: read-out: IZ; in short: as §3
Fusarium oxysporum [22] = assay: Antifungal activity against Fusarium oxysporum 1 at 40 ug/disc after 24 hrs by disc diffusion method; type: functional; settings: for zone of inhibition at 40 µg/disc: read-out: IZ; in short: as §3
Fusarium oxysporum [23] = assay: Antifungal activity against Fusarium oxysporum 1 at 60 ug/disc after 24 hrs by disc diffusion method; type: functional; settings: read-out: IZ; in short: as §3
Candida albicans [24] = assay: Antifungal activity against Candida albicans 1 at 100 ug/disc after 24 hrs by disc diffusion method; type: functional; settings: read-out: IZ; in short: as §3
Benjaminiella poitrasii [25] = assay: Inhibition of yeast hypha transition at 20 ug/mL after 4 hrs
Benjaminiella poitrasii [26] = assay: Inhibition of Benjaminiella poitrasii chitin synthase at 4 ug/mL
In short: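 Chitin synthase from Benjaminiella poitrasii measured with and without compound at 4 µg/ml, using a non-radioactive chitin synthase assay. Nikkomycin Z used as reference.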

SMILES: C[C@@H]1[C@H](O)[C@@H](C)/C=C/C=C/C=C/C=C/C=C/C=C/C=C/[C@H](O[C@@H]2O[C@H](C)[C@@H](O)[C@H](N)[C@@H]2O)C[C@@H]2O[C@](O)(C[C@@H](O)C[C@@H](O)[C@H](O)CC[C@@H](O)C[C@@H](O)CC(=O)O[C@H]1C)C[C@H](O)[C@H]2C(=O)O [AMPHOTERICIN B]
Activity (MCF7 [1]): Toxic
MIC (Candida albicans [2]): 40 µg/disc
MIC (Fusarium oxysporum [3]): 40 µg/disc
zone of inhibition at 60 µg/disc (Mucor [4]): 7 mm
zone of inhibition at 100 µg/disc (Mucor [5]): 10 mm
Activity (Hep 3B2 [6]): Non-toxic
zone of inhibition at 40 µg/disc (Candida albicans [7]): 4 mm
IC50 (MCF7 [8]): 60 µg/mL (≈ 64.9 µM)
zone of inhibition at 100 µg/disc (Fusarium oxysporum [9]): 9 mm
MIC (Fusarium oxysporum [10]): 40 µg/disc
Activity (Hep 3B2 [11]): Toxic
MIC (Mucor [12]): 40 µg/disc
MIC (Candida albicans [13]): 40 µg/disc
zone of inhibition at 60 µg/disc (Candida albicans [14]): 7 mm
zone of inhibition at 60 µg/disc (Candida albicans [15]): 7 mm
zone of inhibition at 60 µg/disc (Fusarium oxysporum [16]): 6 mm
zone of inhibition at 100 µg/disc (Candida albicans [17]): 12 mm
zone of inhibition at 40 µg/disc (Fusarium oxysporum [18]): 3 mm
zone of inhibition at 100 µg/disc (Fusarium oxysporum [19]): 9 mm
zone of inhibition at 40 µg/disc (Mucor [20]): 5 mm
zone of inhibition at 40 µg/disc (Candida albicans [21]): 4 mm
zone of inhibition at 40 µg/disc (Fusarium oxysporum [22]): 2 mm
zone of inhibition at 60 µg/disc (Fusarium oxysporum [23]): 6 mm
zone of inhibition at 100 µg/disc (Candida albicans [24]): 12 mm

SMILES: Cc1ccc(-c2c(C#N)c(N)nc3c2C(=O)CCC3)cc1
MIC (Candida albicans [2]): 40 µg/disc
MIC (Fusarium oxysporum [3]): 40 µg/disc
zone of inhibition at 60 µg/disc (Mucor [4]): 10 mm
zone of inhibition at 100 µg/disc (Mucor [5]): 14 mm
zone of inhibition at 40 µg/disc (Candida albicans [7]): 3 mm
zone of inhibition at 100 µg/disc (Fusarium oxysporum [9]): 7 mm
MIC (Fusarium oxysporum [10]): 40 µg/disc
MIC (Mucor [12]): 60 µg/disc
MIC (Candida albicans [13]): 40 µg/disc
zone of inhibition at 60 µg/disc (Candida albicans [14]): 4 mm
zone of inhibition at 60 µg/disc (Candida albicans [15]): 4 mm
inhibition at 20 µg/mL (Benjaminiella poitrasii [25]): 90%
zone of inhibition at 60 µg/disc (Fusarium oxysporum [16]): 3 mm
zone of inhibition at 100 µg/disc (Candida albicans [17]): 7 mm
zone of inhibition at 40 µg/disc (Fusarium oxysporum [18]): 2 mm
zone of inhibition at 100 µg/disc (Fusarium oxysporum [19]): 7 mm
inhibition (Benjaminiella poitrasii [26]): 91%
Activity (Mucor [20]): inactive
zone of inhibition at 40 µg/disc (Candida albicans [21]): 3 mm
zone of inhibition at 40 µg/disc (Fusarium oxysporum [22]): 2 mm
zone of inhibition at 60 µg/disc (Fusarium oxysporum [23]): 3 mm
zone of inhibition at 100 µg/disc (Candida albicans [24]): 7 mm

SMILES: N#Cc1c(N)nc2c(c1-c1ccccc1Cl)C(=O)CCC2
MIC (Candida albicans [2]): 60 µg/disc
MIC (Fusarium oxysporum [3]): 40 µg/disc
zone of inhibition at 60 µg/disc (Mucor [4]): 7 mm
zone of inhibition at 100 µg/disc (Mucor [5]): 10 mm
Activity (Candida albicans [7]): inactive
zone of inhibition at 100 µg/disc (Fusarium oxysporum [9]): 6 mm
MIC (Fusarium oxysporum [10]): 40 µg/disc
MIC (Mucor [12]): 60 µg/disc
MIC (Candida albicans [13]): 60 µg/disc
zone of inhibition at 60 µg/disc (Candida albicans [14]): 2 mm
zone of inhibition at 60 µg/disc (Candida albicans [15]): 2 mm
inhibition at 20 µg/mL (Benjaminiella poitrasii [25]): 95%
zone of inhibition at 60 µg/disc (Fusarium oxysporum [16]): 3 mm
zone of inhibition at 100 µg/disc (Candida albicans [17]): 4 mm
zone of inhibition at 40 µg/disc (Fusarium oxysporum [18]): 2 mm
zone of inhibition at 100 µg/disc (Fusarium oxysporum [19]): 6 mm
inhibition (Benjaminiella poitrasii [26]): 86%
Activity (Mucor [20]): inactive
Activity (Candida albicans [21]): inactive
zone of inhibition at 40 µg/disc (Fusarium oxysporum [22]): 2 mm
zone of inhibition at 60 µg/disc (Fusarium oxysporum [23]): 3 mm
zone of inhibition at 100 µg/disc (Candida albicans [24]): 4 mm

The next lines start with results.

MIC (Candida albicans [2]): 60 µg/disc
MIC (Fusarium oxysporum [3]): 60 µg/disc
MIC (Fusarium oxysporum [10]): 60 µg/disc
MIC (Mucor [12]): 40 µg/disc
MIC (Candida albicans [13]): 60 µg/disc
inhibition (Benjaminiella poitrasii [26]): 61%
SMILES: CC(=O)N(C(C)=O)c1nc2c(c(-c3ccc(C)cc3)c1C#N)C(=O)CCC2
zone of inhibition at 60 µg/disc (Mucor [4]): 7 mm
zone of inhibition at 100 µg/disc (Mucor [5]): 10 mm
Activity (Candida albicans [7]): inactive
zone of inhibition at 100 µg/disc (Fusarium oxysporum [9]): 4 mm
zone of inhibition at 60 µg/disc (Candida albicans [14]): 4 mm
zone of inhibition at 60 µg/disc (Candida albicans [15]): 4 mm
inhibition at 20 µg/mL (Benjaminiella poitrasii [25]): 90%
zone of inhibition at 60 µg/disc (Fusarium oxysporum [16]): 2 mm
zone of inhibition at 100 µg/disc (Candida albicans [17]): 6 mm
Activity (Fusarium oxysporum [18]): inactive
zone of inhibition at 100 µg/disc (Fusarium oxysporum [19]): 4 mm
zone of inhibition at 40 µg/disc (Mucor [20]): 3 mm
Activity (Candida albicans [21]): inactive
Activity (Fusarium oxysporum [22]): inactive
zone of inhibition at 60 µg/disc (Fusarium oxysporum [23]): 2 mm
zone of inhibition at 100 µg/disc (Candida albicans [24]): 6 mm

MIC (Candida albicans [2]): 40 µg/disc
MIC (Fusarium oxysporum [3]): 40 µg/disc
IC50 (MCF7 [8]): 50 µg/mL (≈ 125 µM)
MIC (Fusarium oxysporum [10]): 40 µg/disc
MIC (Mucor [12]): 40 µg/disc
MIC (Candida albicans [13]): 40 µg/disc
inhibition (Benjaminiella poitrasii [26]): 91%
SMILES: CC(=O)Nc1nc2c(c(-c3cccc(N4C(=O)C=CC4=O)c3)c1C#N)C(=O)CCC2
Activity (MCF7 [1]): Toxic
zone of inhibition at 60 µg/disc (Mucor [4]): 9 mm
zone of inhibition at 100 µg/disc (Mucor [5]): 11 mm
Activity (Hep 3B2 [6]): Non-toxic
zone of inhibition at 40 µg/disc (Candida albicans [7]): 2 mm
zone of inhibition at 100 µg/disc (Fusarium oxysporum [9]): 6 mm
Activity (Hep 3B2 [11]): Toxic
zone of inhibition at 60 µg/disc (Candida albicans [14]): 2 mm
zone of inhibition at 60 µg/disc (Candida albicans [15]): 2 mm
inhibition at 20 µg/mL (Benjaminiella poitrasii [25]): 95%
zone of inhibition at 60 µg/disc (Fusarium oxysporum [16]): 2 mm
zone of inhibition at 100 µg/disc (Candida albicans [17]): 7 mm
zone of inhibition at 40 µg/disc (Fusarium oxysporum [18]): 2 mm
zone of inhibition at 100 µg/disc (Fusarium oxysporum [19]): 6 mm
zone of inhibition at 40 µg/disc (Mucor [20]): 8 mm
zone of inhibition at 40 µg/disc (Candida albicans [21]): 2 mm
zone of inhibition at 40 µg/disc (Fusarium oxysporum [22]): 2 mm
zone of inhibition at 60 µg/disc (Fusarium oxysporum [23]): 2 mm
zone of inhibition at 100 µg/disc (Candida albicans [24]): 7 mm
